According to ChEMBL document CHEMBL1926569, “Novel (E)-1-(4-methyl-2-(alkylamino)thiazol-5-yl)-3-arylprop-2-en-1-ones as potent antimicrobial agents” (2011):
In brackets after ≈: the same amount, converted by molar mass.

Tests used:
Aspergillus ochraceus [1] = assay: Antifungal activity against Aspergillus ochraceus ATCC 12066 after 72 hrs by serial dilution technique; type: functional; settings: ATCC 12066, 72 h
Summary of the method: (§1)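 Modified microdilution in 96-well plates. Fungi were kept on malt agar at 4 °C. Spores were washed off in sterile 0.85% saline with 0.1% Tween 80. Compounds were dissolved at 1 mg/ml in 5% DMSO with 0.1% Tween 80 and added to malt broth with inoculum. Plates were shaken at 160 rpm for 72 h at 28 °C. Duplicate, repeated three times.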

Escherichia coli [2] = assay: Antibacterial activity against Escherichia coli ATCC 35210 after 24 hrs by microdilution method; type: functional; settings: ATCC 35210, 24 h
Summary of the method: (§2)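 Broth microdilution in 96-well plates. Bacterial suspensions were adjusted in sterile saline to 1.0 × 10⁵ CFU/ml, prepared daily and kept at 4 °C. Compound was added to LB broth with 1.0 × 10⁴ CFU per well and shaken at 160 rpm for 24 h at […] (so in the source). MIC is the lowest concentration with no visible growth under a binocular microscope. OD655 was also read. Duplicate, repeated three times.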

Trichoderma viride [3] = assay: Antifungal activity against Trichoderma viride IAM 5061 after 72 hrs by serial dilution technique; type: functional; settings: IAM 5061, 72 h; summary of the method: as §1
Listeria monocytogenes [4] = assay: Antibacterial activity against Listeria monocytogenes NCTC 7973 after 24 hrs by microdilution method; type: functional; settings: NCTC 7973, 24 h; summary of the method: as §2
Talaromyces funiculosus [5] = assay: Antifungal activity against Penicillium funiculosum ATCC 36839 after 72 hrs by serial dilution technique; type: functional; settings: ATCC 36839, 72 h; summary of the method: as §1
Penicillium ochrochloron [6] = assay: Antifungal activity against Penicillium ochrochloron ATCC 9112 after 72 hrs by serial dilution technique; type: functional; settings: ATCC 9112, 72 h; summary of the method: as §1
Trichoderma viride [7] = assay: Ratio of bifonazole to compound for Trichoderma viride IAM 5061; type: functional
Bacillus cereus [8] = assay: Antibacterial activity against clinical isolate of Bacillus cereus incubated for 24 hrs followed by serial sub-cultivation for 24 hrs by microdilution; type: functional
Summary of the method: (§3)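 MBC: after the 24 h LB broth microdilution (1.0 × 10⁴ CFU per well, 160 rpm), wells were serially sub-cultured into fresh broth plates and incubated a further 24 h. MBC is the lowest concentration with no visible growth, taken as 99.5% killing of the original inoculum. Duplicate, repeated three times.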

Aspergillus ochraceus [9] = assay: Ratio of bifonazole to compound for Aspergillus ochraceus ATCC 12066; type: functional
Aspergillus niger [10] = assay: Antifungal activity against Aspergillus niger ATCC 6275 after 72 hrs by serial dilution technique; type: functional; settings: ATCC 6275, 72 h; summary of the method: as §1
Aspergillus flavus [11] = assay: Antifungal activity against Aspergillus flavus ATCC 9643 incubated for 72 hrs followed by serial sub-cultivation for 72 hrs by serial dilution technique; type: functional; settings: ATCC 9643, 72 h
Summary of the method: (§4)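 MFC: material from 72 h malt broth microdilution wells was serially sub-cultured into fresh broth plates and incubated a further 72 h at 28 °C. Fungicidal concentration is taken from growth after sub-culture. Duplicate, repeated three times.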

Penicillium ochrochloron [12] = assay: Ratio of bifonazole to compound for Penicillium ochrochloron ATCC 9112; type: functional
Talaromyces funiculosus [13] = assay: Antifungal activity against Penicillium funiculosum ATCC 36839 incubated for 72 hrs followed by serial sub-cultivation for 72 hrs by serial dilution technique; type: functional; settings: ATCC 36839, 72 h; summary of the method: as §4
Candida albicans [14] = assay: Antifungal activity against Candida albicans isolated from human after 72 hrs by serial dilution technique; type: functional; summary of the method: as §1
Pseudomonas aeruginosa [15] = assay: Antibacterial activity against Pseudomonas aeruginosa ATCC 27853 after 24 hrs by microdilution method; type: functional; settings: ATCC 27853, 24 h; summary of the method: as §2
Listeria monocytogenes [16] = assay: Antibacterial activity against Listeria monocytogenes NCTC 7973 incubated for 24 hrs followed by serial sub-cultivation for 24 hrs by microdilution; type: functional; settings: NCTC 7973, 24 h; summary of the method: as §3
Pseudomonas aeruginosa [17] = assay: Antibacterial activity against Pseudomonas aeruginosa ATCC 27853 incubated for 24 hrs followed by serial sub-cultivation for 24 hrs by microdilution; type: functional; settings: ATCC 27853, 24 h; summary of the method: as §3
Penicillium ochrochloron [18] = assay: Antifungal activity against Penicillium ochrochloron ATCC 9112 incubated for 72 hrs followed by serial sub-cultivation for 72 hrs by serial dilution technique; type: functional; settings: ATCC 9112, 72 h; summary of the method: as §4
Enterococcus faecalis [19] = assay: Antibacterial activity against Enterococcus faecalis isolated from human after 24 hrs by microdilution method; type: functional; summary of the method: as §2
Penicillium ochrochloron [20] = assay: Ratio of ketoconazole to compound for Penicillium ochrochloron ATCC 9112; type: functional
Aspergillus ochraceus [21] = assay: Ratio of ketoconazole to compound for Aspergillus ochraceus ATCC 12066; type: functional
Salmonella typhimurium [22] = assay: Antibacterial activity against Salmonella Typhimurium ATCC 13311 incubated for 24 hrs followed by serial sub-cultivation for 24 hrs by microdilution; type: functional, Salmonella enterica subsp. enterica serovar Typhimurium; settings: Salmonella enterica, ATCC 13311, 24 h; summary of the method: as §3
Candida albicans [23] = assay: Ratio of bifonazole to compound for Candida albicans isolated from human; type: functional
Aspergillus niger [24] = assay: Ratio of bifonazole to compound for Aspergillus niger ATCC 6275; type: functional
Escherichia coli [25] = assay: Antibacterial activity against Escherichia coli ATCC 35210 incubated for 24 hrs followed by serial sub-cultivation for 24 hrs by microdilution; type: functional; settings: ATCC 35210, 24 h; summary of the method: as §3
Candida albicans [26] = assay: Antifungal activity against Candida albicans isolated from human incubated for 72 hrs followed by serial sub-cultivation for 72 hrs by serial dilution technique; type: functional; summary of the method: as §4
Salmonella typhimurium [27] = assay: Antibacterial activity against Salmonella Typhimurium ATCC 13311 after 24 hrs by microdilution method; type: functional, Salmonella enterica subsp. enterica serovar Typhimurium; settings: Salmonella enterica, ATCC 13311, 24 h; summary of the method: as §2
Candida albicans [28] = assay: Ratio of ketoconazole to compound for Candida albicans isolated from human; type: functional
Trichoderma viride [29] = assay: Antifungal activity against Trichoderma viride IAM 5061 incubated for 72 hrs followed by serial sub-cultivation for 72 hrs by serial dilution technique; type: functional; settings: IAM 5061, 72 h; summary of the method: as §4
Bacillus cereus [30] = assay: Antibacterial activity against clinical isolate of Bacillus cereus after 24 hrs by microdilution method; type: functional; summary of the method: as §2
Aspergillus niger [31] = assay: Antifungal activity against Aspergillus niger ATCC 6275 incubated for 72 hrs followed by serial sub-cultivation for 72 hrs by serial dilution technique; type: functional; settings: ATCC 6275, 72 h; summary of the method: as §4
Aspergillus fumigatus [32] = assay: Ratio of ketoconazole to compound for Aspergillus fumigatus isolated from human; type: functional
Enterococcus faecalis [33] = assay: Antibacterial activity against Enterococcus faecalis isolated from human incubated for 24 hrs followed by serial sub-cultivation for 24 hrs by microdilution; type: functional; summary of the method: as §3
Aspergillus fumigatus [34] = assay: Antifungal activity against Aspergillus fumigatus isolated from human incubated for 72 hrs followed by serial sub-cultivation for 72 hrs by serial dilution technique; type: functional; summary of the method: as §4
Aspergillus flavus [35] = assay: Antifungal activity against Aspergillus flavus ATCC 9643 after 72 hrs by serial dilution technique; type: functional; settings: ATCC 9643, 72 h; summary of the method: as §1
Aspergillus ochraceus [36] = assay: Antifungal activity against Aspergillus ochraceus after 72 hrs by serial dilution technique
Micrococcus flavus [37] = assay: Antibacterial activity against Micrococcus flavus ATCC 10240 incubated for 24 hrs followed by serial sub-cultivation for 24 hrs by microdilution; type: functional; settings: ATCC 10240, 24 h; summary of the method: as §3
Aspergillus ochraceus [38] = assay: Antifungal activity against Aspergillus ochraceus ATCC 12066 incubated for 72 hrs followed by serial sub-cultivation for 72 hrs by serial dilution technique; type: functional; settings: ATCC 12066, 72 h; summary of the method: as §4
Micrococcus flavus [39] = assay: Antibacterial activity against Micrococcus flavus ATCC 10240 after 24 hrs by microdilution method; type: functional; settings: ATCC 10240, 24 h; summary of the method: as §2
Talaromyces funiculosus [40] = assay: Ratio of bifonazole to compound for Penicillium funiculosum ATCC 36839; type: functional
Staphylococcus aureus [41] = assay: Antibacterial activity against Staphylococcus aureus ATCC 6538 after 24 hrs by microdilution method; type: functional; settings: ATCC 6538, 24 h; summary of the method: as §2
Staphylococcus aureus [42] = assay: Antibacterial activity against Staphylococcus aureus ATCC 6538 incubated for 24 hrs followed by serial sub-cultivation for 24 hrs by microdilution method; type: functional; settings: ATCC 6538, 24 h; summary of the method: as §3
Pseudomonas aeruginosa [43] = assay: Ratio of ampicillin MIC to compound MIC for Pseudomonas aeruginosa ATCC 27853; type: functional

## CCNc1nc(C)c(C(=O)/C=C/c2ccc(Cl)cc2)s1
Aspergillus ochraceus [1]
  MIC: 65.3 µM (≈ 20 µg/mL)
Escherichia coli [2]
  MIC: 65.3 µM (≈ 20 µg/mL)
Trichoderma viride [3]
  MIC: 32.7 µM (≈ 10 µg/mL)
Listeria monocytogenes [4]
  MIC: 98 µM (≈ 30.1 µg/mL)
Talaromyces funiculosus [5]
  MIC: 32.7 µM (≈ 10 µg/mL)
Penicillium ochrochloron [6]
  MIC: 65.3 µM (≈ 20 µg/mL)
Trichoderma viride [7]
  Ratio: 10
Bacillus cereus [8]
  MBC: 81.7 µM (≈ 25.1 µg/mL)
Aspergillus ochraceus [9]
  Ratio: 10
Aspergillus niger [10]
  MIC: 65.3 µM (≈ 20 µg/mL)
Aspergillus flavus [11]
  MFC: 81.7 µM (≈ 25.1 µg/mL)
Penicillium ochrochloron [12]
  Ratio: 10
Talaromyces funiculosus [13]
  MFC: 65.3 µM (≈ 20 µg/mL)
Candida albicans [14]
  MIC: 32.7 µM (≈ 10 µg/mL)
Pseudomonas aeruginosa [15]
  MIC: 65.3 µM (≈ 20 µg/mL)
Listeria monocytogenes [16]
  MBC: 98 µM (≈ 30.1 µg/mL)
Pseudomonas aeruginosa [17]
  MBC: 98 µM (≈ 30.1 µg/mL)
Penicillium ochrochloron [18]
  MFC: 81.7 µM (≈ 25.1 µg/mL)
Enterococcus faecalis [19]
  MIC: 81.7 µM (≈ 25.1 µg/mL)
Penicillium ochrochloron [20]
  Ratio: 10
Aspergillus ochraceus [21]
  Ratio: 10
Salmonella typhimurium [22]
  MBC: 49 µM (≈ 15 µg/mL)
Candida albicans [23]
  Ratio: 10
Aspergillus niger [24]
  Ratio: 10
Escherichia coli [25]
  MBC: 98 µM (≈ 30.1 µg/mL)
Candida albicans [26]
  MFC: 65.3 µM (≈ 20 µg/mL)
Salmonella typhimurium [27]
  MIC: 49 µM (≈ 15 µg/mL)
Candida albicans [28]
  Ratio: 10
Trichoderma viride [29]
  MFC: 65.3 µM (≈ 20 µg/mL)
Bacillus cereus [30]
  MIC: 81.7 µM (≈ 25.1 µg/mL)
Aspergillus niger [31]
  MFC: 81.7 µM (≈ 25.1 µg/mL)
Aspergillus fumigatus [32]
  Ratio: 10
Enterococcus faecalis [33]
  MBC: 81.7 µM (≈ 25.1 µg/mL)
Aspergillus fumigatus [34]
  MFC: 65.3 µM (≈ 20 µg/mL)
Aspergillus flavus [35]
  MIC: 65.3 µM (≈ 20 µg/mL)
Aspergillus ochraceus [36]
  MIC: 49 µM (≈ 15 µg/mL)
Micrococcus flavus [37]
  MBC: 81.7 µM (≈ 25.1 µg/mL)
Aspergillus ochraceus [38]
  MFC: 81.7 µM (≈ 25.1 µg/mL)
Micrococcus flavus [39]
  MIC: 65.3 µM (≈ 20 µg/mL)
Talaromyces funiculosus [40]
  Ratio: 10
Staphylococcus aureus [41]
  MIC: 98 µM (≈ 30.1 µg/mL)
Staphylococcus aureus [42]
  MBC: 98 µM (≈ 30.1 µg/mL)
Pseudomonas aeruginosa [43]
  Ratio: 10
